{"data": "Measurements collected from several papers", "note": "Compare with care: the assays were run in different laboratories."}
{"SMILES": "CC(C)=CCC/C(C)=C/COc1cc(O)cc(O)c1C(=O)c1ccccc1", "test": "ABTS scavenging, absorbance", "setting": "5 min", "measurement": "IC50", "value": "380000 nM"}
{"SMILES": "COc1ccc2c(c1)/C(=N/NC(=O)c1cc3ccccc3[nH]1)C(=O)N2Cc1ccccc1", "tested on": "A549", "test": "cell growth or viability", "setting": "30 µM", "measurement": "inhibition", "value": "97.4%"}
{"SMILES": "C[C@@H]1[C@H](O)[C@@H](C)/C=C/C=C/C=C/C=C/C=C/C=C/C=C/[C@H](O[C@@H]2O[C@H](C)[C@@H](O)[C@H](N)[C@@H]2O)C[C@@H]2O[C@](O)(C[C@@H](O)C[C@@H](O)[C@H](O)CC[C@@H](O)C[C@@H](O)CC(=O)O[C@H]1C)C[C@H](O)[C@H]2C(=O)O", "tested on": "Leishmania donovani", "test": "parasite growth", "test system": "THP-1", "setting": "intracellular, amastigote", "measurement": "IC50", "value": "0.1 µg/mL"}
{"SMILES": "O=C(NCCCCCCCCNc1c2c(nc3ccccc13)CCCC2)c1ccccc1O", "test": "ABTS scavenging", "setting": "1 h", "measurement": "IC50", "value": "25900 nM"}
{"SMILES": "COC(=O)C(Cc1ccccc1)n1c(C)nc2c(N)nc(N)nc21 (stereo not shown)", "tested on": "unidentified influenza virus", "test": "viral replication", "test system": "A549, H1N1 PR8", "setting": "24 h", "measurement": "IC50", "value": "39 nM"}
{"SMILES": "C[C@]12CCC(=O)C[C@@H]1CC[C@@H]1[C@@H]2CC[C@@]2(C)[C@H]1CC[C@]2(C)O", "tested on": "NIH3T3", "test": "cell growth or viability, MTT", "setting": "24 h", "measurement": "IC50", "value": "> 30000 nM"}
{"SMILES": "N=C(N)c1ccc(OCCCCCOc2ccc(C(=N)N)cc2)cc1", "tested on": "Leishmania donovani", "test": "parasite growth, resazurin", "setting": "72 h, promastigote", "measurement": "IC90", "value": "2 µg/mL"}
{"SMILES": "Nc1ncnc2c([C@@H]3N[C@H](CO)[C@@H](O)[C@H]3O)c[nH]c12", "tested on": "unidentified influenza virus", "test": "viral replication, inhibitor", "test system": "MDCK", "setting": "0.1 µM", "measurement": "inhibition", "value": "0%"}
{"SMILES": "CC(C)(C)OC(=O)N1CCN(c2ccc(-c3cnc4[nH]cc(C(=O)c5ccc(F)cc5)c4c3)cc2)CC1", "tested on": "A549", "test": "cell growth or viability, MTT", "setting": "10 µM, 48 h", "measurement": "viability", "value": "91.5%"}
{"SMILES": "C[C@]1(COc2ccc(N3CCC(Oc4ccc(OC(F)(F)F)cc4)CC3)cc2)Cn2cc([N+](=O)[O-])nc2O1", "tested on": "Leishmania donovani", "test": "parasite growth", "setting": "promastigote", "measurement": "IC50", "value": "249 nM"}
{"SMILES": "N#Cc1cc2c(-c3ccccc3)n[nH]c2c(Nc2ccccc2)n1", "tested on": "PC-3", "test": "cell growth or viability, MTS", "setting": "48 h", "measurement": "IC50", "value": "2100 nM"}
{"SMILES": "O=C(N/N=C1\\C(=O)N(Cc2ccccc2)c2ccc(F)cc21)c1cc2ccccc2[nH]1", "tested on": "A549", "test": "cell growth or viability", "setting": "30 µM", "measurement": "inhibition", "value": "99.1%"}
{"SMILES": "CCOC(=O)C1=C[C@@H](OC(CC)CC)[C@H](NC(C)=O)[C@@H](N)C1", "tested on": "unidentified influenza virus", "test": "viral replication", "test system": "A549, H1N1 PR8", "setting": "24 h", "measurement": "IC50", "value": "180 nM"}
{"SMILES": "O=C(N/N=C1\\C(=O)N(Cc2ccccc2)c2ccc(Cl)cc21)c1cc2ccccc2[nH]1", "tested on": "A549", "test": "cell growth or viability", "measurement": "IC50", "value": "760 nM"}
{"SMILES": "Cc1c(C)c2c(c(C)c1O)CCC(C)(C(=O)O)O2 (stereo not shown)", "test": "ABTS scavenging", "measurement": "IC50", "value": "6.16 µg/mL"}
{"SMILES": "O=C(c1cccc(F)c1)c1c[nH]c2ncc(-c3ccc(N4CCNCC4)nc3)cc12", "tested on": "A549", "test": "cell growth or viability, MTT", "setting": "10 µM, 48 h", "measurement": "viability", "value": "62.8%"}
{"SMILES": "O=C(NCCCCCCNc1c2c(nc3ccccc13)CCCC2)c1ccccc1O", "test": "ABTS scavenging", "setting": "1 h", "measurement": "IC50", "value": "21300 nM"}
{"SMILES": "Oc1c(Cl)cc(Cl)cc1Sc1cc(Cl)cc(Cl)c1O", "tested on": "Betapolyomavirus hominis", "test": "viral replication, inhibitor, qPCR", "test system": "Vero", "setting": "30 µM, 5 days", "measurement": "inhibition", "value": "~70%"}
{"SMILES": "Cc1nc2c(N)nc(N)nc2n1C(Cc1ccc(O)cc1)C(=O)O (stereo not shown)", "tested on": "unidentified influenza virus", "test": "viral replication", "test system": "A549, H1N1 PR8", "setting": "24 h", "measurement": "IC50", "value": "24 nM"}
{"SMILES": "O=c1c(O[C@@H]2O[C@H](CO)[C@H](O)[C@H](O)[C@H]2O)c(-c2ccc(O)c(O)c2)oc2cc(O)cc(O)c12", "test": "ABTS scavenging, absorbance", "setting": "5 min", "measurement": "IC50", "value": "6610 nM"}
{"SMILES": "COc1ccc(C(=O)c2c[nH]c3ncc(-c4ccc(N5CCNCC5)nc4)cc23)cc1", "tested on": "A549", "test": "cell growth or viability, MTT", "setting": "10 µM, 48 h", "measurement": "viability", "value": "110%"}
{"SMILES": "Cc1nc2c(N)nc(=O)[nH]c2n1C(Cc1c[nH]c2ccccc12)C(=O)O (stereo not shown)", "tested on": "unidentified influenza virus", "test": "viral replication", "test system": "A549, H1N1 PR8", "setting": "24 h", "measurement": "IC50", "value": "510 nM"}
{"SMILES": "O=C(c1ccc(F)cc1)c1c[nH]c2ncc(-c3ccc(N4CCOCC4)nc3)cc12", "tested on": "A549", "test": "cell growth or viability, MTT", "setting": "10 µM, 48 h", "measurement": "viability", "value": "77.1%"}
{"SMILES": "COC(=O)C(Cc1c[nH]c2ccccc12)n1c(C)nc2c(N)nc(=O)[nH]c21 (stereo not shown)", "tested on": "unidentified influenza virus", "test": "viral replication", "test system": "A549, H1N1 PR8", "setting": "24 h", "measurement": "IC50", "value": "310 nM"}
{"SMILES": "CCOC(=O)c1c(CSc2ccccc2)n(C)c2cc(Br)c(O)c(CN(C)C)c12.Cl.O", "tested on": "Punta Toro virus", "test": "cytopathic effect", "measurement": "MIC50", "value": "> 100 µg/mL"}
